Measured values taken from ChEMBL document CHEMBL1828535, “Synthesis and in vitro activity of novel N-3 acylated TSAO-T compounds against HIV-1 and HCV” (Eur J Med Chem, 2011).
Active and inactive are the calls of the source. The calls are words filed in the database; no cut-off is given here.

What was measured:
[1] = test system: Human immunodeficiency virus 2; experiment: Antiviral activity against HIV2 ROD infected in human CEM cells assessed as inhibition of virus-induced cytopathicity after 4 days; format: functional, organism-based; conditions: Human immunodeficiency virus 2, ISOLATE ROD, CCRF-CEM, 96 h
Outline: (§1)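 CEM cells at 4 x 10⁶/mL infected with HIV-1 IIIB or HIV-2 ROD at ~100 CCID₅₀ per mL of cell suspension; compound present; syncytia formation scored microscopically after 4 days; EC₅₀ = concentration inhibiting virus-induced cytopathicity by 50%.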

[2] = test system: Human immunodeficiency virus 1; experiment: Antiviral activity against HIV1 harboring reverse transcriptase E138K mutant infected in human CEM cells assessed as inhibition of virus-induced cytopathicity after 4 days; format: functional, organism-based; conditions: CCRF-CEM
Outline: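 CEM cells at 4 x 10⁶ cells/mL infected with HIV-1/E138K (RT mutant strain selected under TSAO-m³T) at about 100 CCID₅₀ per mL of cell suspension. Syncytia formation scored microscopically after 4 days. EC₅₀ taken as the concentration inhibiting virus-induced cytopathicity by 50%.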

[3] = Chemical stability of the compound in phosphate buffered saline assessed as compound degradation after 72 hrs; format: physicochemical; conditions: buffer
Outline: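 Compound held in PBS at 37 °C for 72 h; degradation judged by comparing LCMS spectra before and after incubation.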

[4] = Cytotoxicity against human CEM cells after 4 days; format: cell-based; conditions: CEM (CCRF-CEM) cells
Outline: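 CC₅₀ taken as concentration inhibiting CEM cell proliferation by 50%.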

[5] = test system: Hepatitis C virus; experiment: Antiviral activity against HCV2a JFH1 infected in human Huh7 cells assessed as inhibition of viral replication after 72 hrs by luciferase reporter gene assay; format: functional, organism-based, Hepacivirus hominis; conditions: JFH-1, Huh-7, 72 h
[6] = test system: Human immunodeficiency virus 1; experiment: Antiviral activity against HIV1 3B infected in human CEM cells assessed as inhibition of virus-induced cytopathicity after 4 days; format: functional, organism-based; conditions: Human immunodeficiency virus 1, 3B, CCRF-CEM, 96 h; outline: as §1
[7] = Cytotoxicity against human HuH7 cells after 72 hrs; format: cell-based, Huh-7

SMILES	EC50 [1]	inhibition [2]	Stability [3]	CC50 at 96 h [4]	EC50 [5]	EC50 [6]	CC50 at 72 h [7]
Cc1cn([C@@H]2O[C@H](CO[Si](C)(C)C(C)(C)C)[C@@]3(OS(=O)(=O)C=C3N)[C@H]2O[Si](C)(C)C(C)(C)C)c(=O)n(C(=O)CCCC(=O)N(C)C)c1=O	≥ 4 µM	inactive	Stable	9.5 µM	4.4 µM	0.032 µM	> 100 µM
C[C@@]1(O)[C@H](O)[C@@H](CO)O[C@H]1n1ccc(N)nc1=O		inactive			2.4 µM		> 33 µM
Cc1cn([C@@H]2O[C@H](CO[Si](C)(C)C(C)(C)C)[C@@]3(OS(=O)(=O)C=C3N)[C@H]2O[Si](C)(C)C(C)(C)C)c(=O)n(C(=O)CCCC(=O)OCc2ccccc2)c1=O	≥ 4 µM	inactive	Stable	9.2 µM	10 µM	0.04 µM	> 100 µM
COC(=O)n1c(=O)c(C)cn([C@@H]2O[C@H](CO[Si](C)(C)C(C)(C)C)[C@@]3(OS(=O)(=O)C=C3N)[C@H]2O[Si](C)(C)C(C)(C)C)c1=O	≥ 100 µM	inactive	Stable	> 100 µM	> 100 µM	0.07 µM	> 100 µM
COC(=O)c1cccc(C(=O)n2c(=O)c(C)cn([C@@H]3O[C@H](CO[Si](C)(C)C(C)(C)C)[C@@]4(OS(=O)(=O)C=C4N)[C@H]3O[Si](C)(C)C(C)(C)C)c2=O)c1	≥ 4 µM	inactive	Stable	14 µM	8.2 µM	0.041 µM	> 100 µM
COC(=O)CCCC(=O)n1c(=O)c(C)cn([C@@H]2O[C@H](CO[Si](C)(C)C(C)(C)C)[C@@]3(OS(=O)(=O)C=C3N)[C@H]2O[Si](C)(C)C(C)(C)C)c1=O	≥ 4 µM	inactive	Stable	9.9 µM	11 µM	0.054 µM	> 100 µM
Cc1cn([C@@H]2O[C@H](CO[Si](C)(C)C(C)(C)C)[C@@]3(OS(=O)(=O)C=C3N)[C@H]2O[Si](C)(C)C(C)(C)C)c(=O)n(C(=O)CCCC(N)=O)c1=O	≥ 4 µM	inactive	Stable	8.7 µM	9 µM	0.038 µM	> 100 µM
CNC(=O)CCCC(=O)n1c(=O)c(C)cn([C@@H]2O[C@H](CO[Si](C)(C)C(C)(C)C)[C@@]3(OS(=O)(=O)C=C3N)[C@H]2O[Si](C)(C)C(C)(C)C)c1=O	≥ 4 µM	inactive	Stable	9.1 µM	12 µM	0.059 µM	> 100 µM
Cc1cn([C@@H]2O[C@H](CO[Si](C)(C)C(C)(C)C)[C@@]3(OS(=O)(=O)C=C3N)[C@H]2O[Si](C)(C)C(C)(C)C)c(=O)n(C(=O)CCCBr)c1=O	≥ 4 µM	inactive	Stable	11 µM	43 µM	0.052 µM	> 100 µM
Cc1cn([C@@H]2O[C@H](CO[Si](C)(C)C(C)(C)C)[C@@]3(OS(=O)(=O)C=C3N)[C@H]2O[Si](C)(C)C(C)(C)C)c(=O)n(C)c1=O	> 250 µM	inactive		115 µM	> 100 µM	0.037 µM	> 100 µM
Cc1cn([C@@H]2O[C@H](CO[Si](C)(C)C(C)(C)C)[C@@]3(OS(=O)(=O)C=C3N)[C@H]2O[Si](C)(C)C(C)(C)C)c(=O)[nH]c1=O	> 20 µM	inactive		12 µM	14 µM		> 100 µM
CSC(=O)CCCC(=O)n1c(=O)c(C)cn([C@@H]2O[C@H](CO[Si](C)(C)C(C)(C)C)[C@@]3(OS(=O)(=O)C=C3N)[C@H]2O[Si](C)(C)C(C)(C)C)c1=O	≥ 4 µM	inactive	Stable	9.9 µM	7 µM	0.037 µM	> 100 µM
Cc1cn([C@@H]2O[C@H](CO[Si](C)(C)C(C)(C)C)[C@@]3(OS(=O)(=O)C=C3N)[C@H]2O[Si](C)(C)C(C)(C)C)c(=O)n(C(=O)OC(C)(C)C)c1=O		inactive		26 µM			
Cc1cn([C@@H]2O[C@H](CO[Si](C)(C)C(C)(C)C)[C@@]3(OS(=O)(=O)C=C3N)[C@H]2O[Si](C)(C)C(C)(C)C)c(=O)n(C(=O)C2CC2)c1=O	≥ 4 µM	inactive	Stable	11 µM	8.5 µM	0.042 µM	> 100 µM
Cc1cn([C@@H]2O[C@H](CO[Si](C)(C)C(C)(C)C)[C@@]3(OS(=O)(=O)C=C3N)[C@H]2O[Si](C)(C)C(C)(C)C)c(=O)n(C(=O)CCCC(=O)OC(C)(C)C)c1=O	≥ 4 µM	inactive	Stable	11 µM	11 µM	0.033 µM	> 100 µM
Cc1cn([C@@H]2O[C@H](CO[Si](C)(C)C(C)(C)C)[C@@]3(OS(=O)(=O)C=C3N)[C@H]2O[Si](C)(C)C(C)(C)C)c(=O)n(C(=O)c2ccccc2)c1=O	≥ 4 µM	inactive	Stable	54 µM	9.8 µM	0.049 µM	> 100 µM
CNC(=O)CCCCn1c(=O)c(C)cn([C@@H]2O[C@H](CO[Si](C)(C)C(C)(C)C)[C@@]3(OS(=O)(=O)C=C3N)[C@H]2O[Si](C)(C)C(C)(C)C)c1=O	> 10 µM	inactive		10 µM			
Cc1cn([C@@H]2O[C@H](CO[Si](C)(C)C(C)(C)C)[C@@]3(OS(=O)(=O)C=C3N)[C@H]2O[Si](C)(C)C(C)(C)C)c(=O)n(C(=O)CCCC(=O)NCc2ccccc2)c1=O	≥ 4 µM	inactive	Stable	8.8 µM	7.6 µM	0.052 µM	> 100 µM
